The values that follow come from ChEMBL document CHEMBL1159118, “The effect of backbone cyclization on PK/PD properties of bioactive peptide-peptoid hybrids: the melanocortin agonist paradigm” (Bioorg Med Chem, 2010).

Data set [1] is described as follows: Metabolic stability in Wistar rat brush border membrane vesicles assessed as drug degradation up to 90 mins by HPLC. The data set is classed as ADME, cell membranes. The following applies: read-out: Activity. In short, it runs like this:
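Brush border membrane vesicles from duodenum, jejunum and upper ileum of male Wistar rats (200–250 g), Ca2+ precipitation, 13–18-fold marker-enzyme enrichment. Compound incubated with BBMVs at 37 °C for 90 min; duplicate samples at 0, 15, 30, 45, 60, 90 min, quenched 1:1 with ice-cold methanol, centrifuged, analysed by HPLC.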

The target of data set [2] is Melanocyte-stimulating hormone receptor (Mus musculus, UniProt Q01727). Kind of data set: Agonist activity at mouse MC1R expressed in HEK293 cells by beta-galactosidase reporter gene assay. The data set is classed as functional, cell-based. In general terms: In a reporter assay the amount or activity of a reporter protein is the signal.
Another data set concerns the target Melanocortin receptor 3 (Mus musculus, UniProt P33033). Briefly: Agonist activity at mouse MC3R expressed in HEK293 cells by beta-galactosidase reporter gene assay. Type of data set: functional, cell-based.
The next data set addresses Melanocortin receptor 4 (Mus musculus, UniProt P56450). Briefly: Agonist activity at mouse MC4R expressed in HEK293 cells by beta-galactosidase reporter gene assay. The data set is classed as functional, cell-based.
Another data set concerns the target Melanocortin receptor 5 (Mus musculus, UniProt P41149). Briefly: Agonist activity at mouse MC5R expressed in HEK293 cells by beta-galactosidase reporter gene assay. Type of data set: functional, cell-based.
Data set [3] concerns Serum. Briefly: (§1) Metabolic stability in rat serum assessed as drug degradation after 1 hr. The data set is classed as ADME, cell-free. Particulars: 1 h. The gist of the method: (§2)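 Incubation in rat serum, sampled at 0, 1, 2 and 5 h; degradation relative to initial concentration.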
The subject of data set [4] is Serum. Briefly: Metabolic stability in rat serum assessed as drug remaining after 3 hrs. The data set is classed as ADME, cell-free.
Data set [5] deals with Serum. Briefly: (§3) Metabolic stability in rat serum assessed as drug degradation after 4 hrs. Type of data set: ADME, cell-free. Particulars: 4 h.
A short description of data set [6]: Membrane binding affinity to synthetic dimyristoylphosphatidylcholine/polydiacetylene vesicles assessed as colorimetric response by colorimetric assay. More on the design: concentration or dose not given beside the values. The gist of the method:
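Peptide added from 0.4 mg/mL stock to vesicles (0.5 mM total lipids, 25 mM Tris-base pH 8), diluted with water; UV–vis absorbance at 640 and 500 nm; %CR = [(PB0 − PBI)/PB0] × 100, PB = Ablue/(Ablue + Ared); duplicates.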

A short description of data set [7]: as §1. Particulars: read-out: Activity. Type of data set: ADME, cell-free. The gist of the method: as §2
The target in data set [8] is Melanocortin receptor 4 (Mus musculus) (UniProt P56450). Kind of data set: Agonist activity at mouse MC4R expressed in HEK293 cells at 100 uM by beta-galactosidase reporter gene assay relative to control. The data set is classed as functional, cell-based. In short, it runs like this: (§4)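 CRE/β-galactosidase reporter in HEK-293 cells stably expressing the mouse receptor; 6 h peptide exposure with 0.1 mM IBMX; ONPG read at OD 405 nm, normalized to protein content and forskolin (10–4 M) response; % stimulation at highest concentration tested, relative to control; ≥3 independent experiments.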

Data set [9] has as its target Melanocortin receptor 3 (Mus musculus) (UniProt P33033). Kind of data set: Agonist activity at mouse MC3R expressed in HEK293 cells at 100 uM by beta-galactosidase reporter gene assay relative to control. The data set is classed as functional, cell-based. The gist of the method:
as §4

A short description of data set [10]: as §3. Type of data set: ADME, cell-free. The following applies: read-out: Activity.
The next data set relates to Caco-2. Kind of data set: Ratio of Papp for mannitol to Papp for drug in permeability across apical to basolateral side of human Caco-2 cells. Type of data set: ADME, cell-based. A general note: Passage across Caco-2 layers is used to estimate intestinal permeability.

Numbered stars: 1 amine (or outer) side, 2 acyl side, 3 side chain; on linkers, the order of the positions; unused ones are H or OH. Bridge positions count the residues as written; N and C are the ends. Square brackets hold non-standard residues; d marks the D form. Peptide text beside a SMILES is read from it. N(2-Aminoethyl)Gly = O=C(CN(CCN[*:3])[*:1])[*:2]; Adipoyl = O=C(CCCCC(=O)[*:2])[*:1]; Glutaryl = O=C(CCCC(=O)[*:2])[*:1]; Suc = O=C(CCC(=O)[*:2])[*:1]; Nphe = O=C(O)CNCc1ccccc1

Sequence of Melanocortin receptor 4 (P56450 whole entry): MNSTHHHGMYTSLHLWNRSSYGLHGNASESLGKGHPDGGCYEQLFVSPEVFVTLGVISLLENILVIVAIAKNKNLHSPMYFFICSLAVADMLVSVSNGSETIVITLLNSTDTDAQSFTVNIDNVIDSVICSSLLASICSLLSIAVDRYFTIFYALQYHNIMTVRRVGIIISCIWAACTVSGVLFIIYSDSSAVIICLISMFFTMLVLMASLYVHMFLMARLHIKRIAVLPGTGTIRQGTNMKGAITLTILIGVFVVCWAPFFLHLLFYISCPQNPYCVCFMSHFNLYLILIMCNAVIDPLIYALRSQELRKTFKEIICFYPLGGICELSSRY
Sequence of Melanocyte-stimulating hormone receptor (Q01727 whole entry): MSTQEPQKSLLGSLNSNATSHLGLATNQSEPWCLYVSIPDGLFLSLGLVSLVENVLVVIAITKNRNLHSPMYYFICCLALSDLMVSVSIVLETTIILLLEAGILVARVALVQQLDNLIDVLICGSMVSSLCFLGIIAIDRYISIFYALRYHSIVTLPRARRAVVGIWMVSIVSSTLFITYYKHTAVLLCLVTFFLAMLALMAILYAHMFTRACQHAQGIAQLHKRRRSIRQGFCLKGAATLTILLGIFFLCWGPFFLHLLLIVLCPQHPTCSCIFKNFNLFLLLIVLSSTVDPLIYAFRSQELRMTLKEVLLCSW
Sequence of Melanocortin receptor 5 (P41149 whole entry): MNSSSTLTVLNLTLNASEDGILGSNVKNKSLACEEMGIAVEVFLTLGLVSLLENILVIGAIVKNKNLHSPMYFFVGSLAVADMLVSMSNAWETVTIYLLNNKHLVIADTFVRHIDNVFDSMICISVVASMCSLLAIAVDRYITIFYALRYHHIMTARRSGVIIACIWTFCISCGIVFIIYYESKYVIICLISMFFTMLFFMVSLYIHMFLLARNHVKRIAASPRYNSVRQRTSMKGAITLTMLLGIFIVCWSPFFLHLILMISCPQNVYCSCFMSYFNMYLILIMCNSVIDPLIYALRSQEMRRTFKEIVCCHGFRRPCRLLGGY
Sequence of Melanocortin receptor 3 (P33033 whole entry): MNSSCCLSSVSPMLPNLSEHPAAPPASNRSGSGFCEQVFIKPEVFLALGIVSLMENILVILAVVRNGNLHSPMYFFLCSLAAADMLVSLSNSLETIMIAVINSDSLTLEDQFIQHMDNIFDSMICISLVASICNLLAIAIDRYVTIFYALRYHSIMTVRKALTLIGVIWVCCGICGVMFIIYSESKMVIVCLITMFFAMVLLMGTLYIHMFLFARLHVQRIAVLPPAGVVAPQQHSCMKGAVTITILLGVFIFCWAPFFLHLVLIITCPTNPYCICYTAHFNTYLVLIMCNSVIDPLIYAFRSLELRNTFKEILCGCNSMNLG
Sequence of Melanocortin receptor 4 (Mus musculus) (P56450 whole entry): as the sequence (P56450 whole entry) above
Sequence of Melanocortin receptor 3 (Mus musculus) (P33033 whole entry): as the sequence (P33033 whole entry) above

Consider `NC(=O)CN1CCNC(=O)CCCCC(=O)N(Cc2ccccc2)CC(=O)N(Cc2ccccc2)CC(=O)N[C@@H](CCCN=C(N)N)C(=O)N[C@@H](Cc2c[nH]c3ccccc23)C1=O` ([Nphe][Nphe]RW[N(2-Aminoethyl)Gly]-NH2; linker N-5 via Adipoyl), for which the metabolised at 1.5 h in data set [1] was 5%. The EC50 – broadly, the concentration that produces a half-maximal response – was 990 nM in data set [2], > 100 nM at Melanocortin receptor 3, 1700 nM at Melanocortin receptor 4 and 320 nM at Melanocortin receptor 5.

`NC(=O)CN1CCNC(=O)CCCC(=O)N[C@@H](Cc2ccccc2)C(=O)N(Cc2ccccc2)CC(=O)N[C@@H](CCCN=C(N)N)C(=O)N[C@@H](Cc2c[nH]c3ccccc23)C1=O` (F[Nphe]RW[N(2-Aminoethyl)Gly]-NH2; linker N-5 via Glutaryl): the metabolised at 1.5 h in [1] is 5%. Moreover, the EC50 in data set [2] was 1000 nM; at Melanocortin receptor 3, > 100 nM; on Melanocortin receptor 5, 2320 nM.

As for `N=C(N)NCCC[C@@H]1NC(=O)[C@@H](Cc2ccccc2)NC(=O)CN(Cc2ccccc2)C(=O)CCC(=O)NCCN(CC(N)=O)C(=O)[C@H](Cc2c[nH]c3ccccc23)NC1=O`, the Stability entry in the data set with Serum [3] and with Serum [4] was “Stable” in each case. The Activity result in the data set with Serum [5] was “Stable”; in data set [6], < 30%. The metabolised at 1.5 h in data set [1] worked out at 5%. Moreover, the EC50 in data set [2] is 380 nM; on Melanocortin receptor 3 it was > 100 nM; at Melanocortin receptor 4 it was 1370 nM; on Melanocortin receptor 5, 1650 nM.

As to `N=C(N)NCCC[C@@H]1NC(=O)CN(Cc2ccccc2)C(=O)CN(Cc2ccccc2)C(=O)CCCC(=O)NCCN(CC(N)=O)C(=O)[C@H](Cc2c[nH]c3ccccc23)NC1=O` ([Nphe][Nphe]RW[N(2-Aminoethyl)Gly]-NH2; linker N-5 via Glutaryl), the Activity in data set [6] is < 30%.

On to `CC(=O)NCC(=O)N(CC(=O)N[C@H](Cc1ccccc1)C(=O)N[C@@H](CCCNC(=N)N)C(=O)N[C@@H](Cc1c[nH]c2ccccc12)C(=O)NCC(N)=O)Cc1ccccc1`, for which, in data set [7], the metabolised at 1 h amounted to 50%. For the same compound, the metabolised at 1.5 h in data set [1] worked out at 20%. Further, the EC50 is 11800 nM in [2], > 100 nM at Melanocortin receptor 3, 9820 nM at Melanocortin receptor 4 and 3430 nM at Melanocortin receptor 5. Besides, in [6], the Activity worked out at 31%.

Consider `N=C(N)NCCC[C@@H]1NC(=O)CN(Cc2ccccc2)C(=O)[C@H](Cc2ccccc2)NC(=O)CCCC(=O)NCCN(CC(N)=O)C(=O)[C@H](Cc2c[nH]c3ccccc23)NC1=O` (F[Nphe]RW[N(2-Aminoethyl)Gly]-NH2; linker N-5 via Glutaryl), for which the results for the Activity in data set [8] and in data set [6] were 25% and < 30%, respectively.

Consider `N=C(N)NCCC[C@@H]1NC(=O)CN(Cc2ccccc2)C(=O)CN(Cc2ccccc2)C(=O)CCC(=O)NCCN(CC(N)=O)C(=O)[C@H](Cc2c[nH]c3ccccc23)NC1=O` ([Nphe][Nphe]RW[N(2-Aminoethyl)Gly]-NH2; linker N-5 via Suc), for which the metabolised at 1.5 h in data set [1] stood at 5%. Moreover, the EC50 in data set [2] is 620 nM; at Melanocortin receptor 3 it was > 100 nM; on Melanocortin receptor 4, 1960 nM; at Melanocortin receptor 5 it was 2950 nM. Moreover, the Activity in data set [6] was < 30%.

For the compound `NC(=O)[C@H](Cc1c[nH]c2ccccc12)NC(=O)[C@H](CCCN=C(N)N)NC(=O)[C@@H](Cc1ccccc1)NC(=O)[C@@H](N)Cc1ccccc1`, the EC50 worked out at 503 nM in data set [2], 11900 nM at Melanocortin receptor 3, 70.6 nM at Melanocortin receptor 4 and 143 nM at Melanocortin receptor 5.

`N=C(N)NCCC[C@@H]1NC(=O)CN(Cc2ccccc2)C(=O)CN(Cc2ccccc2)C(=O)CCCCC(=O)NCCN(CC(N)=O)C(=O)[C@H](Cc2c[nH]c3ccccc23)NC1=O` ([Nphe][Nphe]RW[N(2-Aminoethyl)Gly]-NH2; linker N-5 via Adipoyl): in [6], the Activity is < 30%.

For the compound `CC(=O)NCC(=O)N(CC(=O)N(CC(=O)N[C@@H](CCCNC(=N)N)C(=O)N[C@@H](Cc1c[nH]c2ccccc12)C(=O)NCC(N)=O)Cc1ccccc1)Cc1ccccc1` (HELM PEPTIDE1{[ac].G.[O=C(CN(Cc1ccccc1)[*:1])[*:2]].[O=C(CN(Cc1ccccc1)[*:1])[*:2]].R.W.G.[am]}$$$$V2.0), in the data set with Serum [4], the Stability result was “Unstable”. Further, the metabolised at 1.5 h in data set [1] was 20%. The EC50 in data set [2] was found to be 240 nM; at Melanocortin receptor 4, 10.5 nM; at Melanocortin receptor 5, 8.1 nM. Also, the Activity in data set [9] is 40%; in data set [6] it was < 30%.

For `N=C(N)NCCC[C@@H]1NC(=O)[C@@H](Cc2ccccc2)NC(=O)CN(Cc2ccccc2)C(=O)CCCCC(=O)NCCN(CC(N)=O)C(=O)[C@H](Cc2c[nH]c3ccccc23)NC1=O`, the metabolised at 4 h in data set [10] was > 40%. The metabolised at 1.5 h in data set [1] was determined as 5%. In addition, the EC50 was 120 nM in data set [2], 7170 nM at Melanocortin receptor 3, 49 nM at Melanocortin receptor 4 and 8.1 nM on Melanocortin receptor 5. Moreover, the Activity in data set [6] was found to be 90%.

For the compound `NC(=O)CN1CCNC(=O)CCCCC(=O)N[C@@H](Cc2ccccc2)C(=O)N(Cc2ccccc2)CC(=O)N[C@@H](CCCN=C(N)N)C(=O)N[C@@H](Cc2c[nH]c3ccccc23)C1=O` (F[Nphe]RW[N(2-Aminoethyl)Gly]-NH2; linker N-5 via Adipoyl), in data set [1], the metabolised at 1.5 h is 5%. For the same compound, the concentration for a half-maximal effect (EC50) in [2] was 1170 nM; on Melanocortin receptor 3 it was > 100 nM; at Melanocortin receptor 4 it was 3300 nM; on Melanocortin receptor 5, 485 nM.

For the compound `NC(=O)CN1CCNC(=O)CCC(=O)N[C@@H](Cc2ccccc2)C(=O)N(Cc2ccccc2)CC(=O)N[C@@H](CCCN=C(N)N)C(=O)N[C@@H](Cc2c[nH]c3ccccc23)C1=O` (F[Nphe]RW[N(2-Aminoethyl)Gly]-NH2; linker N-5 via Suc), the metabolised at 1.5 h in data set [1] is 5%. Besides, the EC50 in [2] was 2810 nM; on Melanocortin receptor 3, > 100 nM; at Melanocortin receptor 4, 3830 nM; on Melanocortin receptor 5 it was 3960 nM.

Take `N=C(N)NCCC[C@@H]1NC(=O)CN(Cc2ccccc2)C(=O)[C@H](Cc2ccccc2)NC(=O)CCC(=O)NCCN(CC(N)=O)C(=O)[C@H](Cc2c[nH]c3ccccc23)NC1=O` (F[Nphe]RW[N(2-Aminoethyl)Gly]-NH2; linker N-5 via Suc): the Activity in data set [6] is < 30%.

Consider `N=C(N)NCCC[C@@H]1NC(=O)[C@@H](Cc2ccccc2)NC(=O)CN(Cc2ccccc2)C(=O)CCCC(=O)NCCN(CC(N)=O)C(=O)[C@H](Cc2c[nH]c3ccccc23)NC1=O`, for which, in [10], the metabolised at 4 h is > 40%. Moreover, the metabolised at 1.5 h in [1] turned out to be 5%. The Ratio in the data set with Caco-2 came to 3. The EC50 in data set [2] was 220 nM; on Melanocortin receptor 3, > 100 nM; on Melanocortin receptor 4, 640 nM; on Melanocortin receptor 5, 310 nM. In data set [6], the Activity came to 89%.

Take `NC(=O)CN1CCNC(=O)CCCC(=O)N(Cc2ccccc2)CC(=O)N(Cc2ccccc2)CC(=O)N[C@@H](CCCN=C(N)N)C(=O)N[C@@H](Cc2c[nH]c3ccccc23)C1=O` ([Nphe][Nphe]RW[N(2-Aminoethyl)Gly]-NH2; linker N-5 via Glutaryl): the metabolised at 1.5 h in [1] was 5%. Further, in the data set with Caco-2, the Ratio was 3. Besides, the EC50 was 1680 nM in data set [2], > 100 nM on Melanocortin receptor 3, 2250 nM on Melanocortin receptor 4 and 350 nM on Melanocortin receptor 5.

Regarding `CC(=O)NCC(=O)N[C@@H](Cc1ccccc1)C(=O)N(CC(=O)N[C@@H](CCCNC(=N)N)C(=O)N[C@@H](Cc1c[nH]c2ccccc12)C(=O)NCC(N)=O)Cc1ccccc1` (HELM PEPTIDE1{[ac].G.F.[O=C(CN(Cc1ccccc1)[*:1])[*:2]].R.W.G.[am]}$$$$V2.0), the Stability result in the data set on Serum [4] is recorded as “Unstable”. Further, the metabolised at 1.5 h in data set [1] stood at 20%. Besides, the EC50 is 220 nM in [2], > 100 nM on Melanocortin receptor 3, 8.8 nM on Melanocortin receptor 4 and 16.2 nM at Melanocortin receptor 5. Besides, the Activity in data set [6] is < 30%.

On to `N=C(N)NCCC[C@@H]1NC(=O)CN(Cc2ccccc2)C(=O)[C@H](Cc2ccccc2)NC(=O)CCCCC(=O)NCCN(CC(N)=O)C(=O)[C@H](Cc2c[nH]c3ccccc23)NC1=O` (F[Nphe]RW[N(2-Aminoethyl)Gly]-NH2; linker N-5 via Adipoyl), for which the Activity in data set [6] is < 30%.
